Source: ChEMBL document CHEMBL1124260, “Synthesis and antitumor activity of quaternary ellipticine glycosides, a series of novel and highly active antitumor agents” (1988)

What was measured:
Mus musculus [1] = test: Number of survivors out of 6 ip implanted L1210 leukemia mouse tested after 80 days at 20 mg/kg; type: functional; details: route intraperitoneal
Outline: (§1)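 Female BDF1 mice implanted ip with ascitic fluid holding 10^5 L1210 cells. Saline-dissolved drug given ip daily on days 1-5, starting 24 h after implant. Six mice per dose group, followed 80 days. Survivors/total counted at day 80; ILS % from mean survival time vs controls.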

Mus musculus [2] = test: Antitumor activity against ip implanted L1210 leukemia in mouse after ip administration of 20 mg/kg for 5 days expressed as increase in mean life span; type: functional; details: 120 h, route intraperitoneal
Outline: (§2)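 Drug was dissolved in 0.9% NaCl, diluted just before use and given ip once daily for 5 consecutive days, starting 24 h after transplant. ILS % = mean survival time of treated vs control mice, observed for 80 days.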

Mus musculus [3] = test: Antitumor activity against ip implanted L1210 leukemia in mouse after iv administration of 2.5 mg/kg for 5 days expressed as increase in mean life span; details: 120 h
Mus musculus [4] = test: Antitumor activity against ip implanted P388 leukemia in mouse after iv administration of 2.5 mg/kg for 5 days expressed as increase in mean life span; details: 120 h
Mus musculus [5] = test: Effect on ip implanted syngeneic B16 melanoma by ip administration for 9 days at 2.5 mg/kg was measured as increase in mean life span; details: 216 h
Mus musculus [6] = test: Number of survivors out of 6 ip implanted P388 leukemia in mouse after ip administration of 2.5 mg/kg after 80 days; type: functional; details: route intraperitoneal
Outline: (§3)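 P388 leukemia, 10^6 ascitic cells implanted ip in female BDF1 mice. Drug in saline given ip for 5 consecutive days from 24 h after transplant. Groups of six per dose level. Survivors/total recorded at the 80-day end of observation; ILS % from treated/control mean survival time.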

Mus musculus [7] = test: Antitumor activity against ip implanted L1210 leukemia in mouse after ip administration of 2.5 mg/kg for 5 days expressed as increase in mean life span; type: functional; details: 120 h, route intraperitoneal; outline: as §2
Mus musculus [8] = test: Inhibition of sc implanted syngeneic colon 38 carcinoma by ip administration at 2.5 mg/kg on 1, 3, 5, 7, 9 days measured as inhibition ratio; type: functional; details: route subcutaneous
Outline: (§4)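 Tumor homogenate (70 mg) implanted into the axillary region of female BDF1 mice. Drug dissolved in 0.9% NaCl and diluted with saline just before use, then given ip on days 1, 3, 5, 7 and 9. Tumor length and width were measured by caliper on day 20 after inoculation and converted to estimated weight. Result reported as treated vs control tumor weight, T/C %.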

Mus musculus [9] = test: Antitumor activity against ip implanted P388 leukemia in mouse after ip administration of 2.5 mg/kg for 5 days expressed as increase in mean life span; type: functional; details: 120 h, route intraperitoneal
Outline: (§5)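 Saline-dissolved drug was given ip daily for 5 consecutive days, beginning 24 h post-transplant. ILS % was calculated from treated vs control mean survival time over an 80-day observation period.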

Mus musculus [10] = test: Number of survivors out of 6 ip implanted L1210 leukemia mouse tested after 80 days at 10 mg/kg; type: functional; details: route intraperitoneal; outline: as §1
Mus musculus [11] = test: Antitumor activity against ip implanted L1210 leukemia in mouse after ip administration of 10 mg/kg for 5 days expressed as increase in mean life span; type: functional; details: route intraperitoneal; for ILS at 10 mg/kg: Mus musculus, L1210, ip, 120 h; outline: as §2
Mus musculus [12] = test: Number of survivors out of 6 ip implanted P388 leukemia in mouse after ip administration of 40 mg/kg after 80 days; type: functional; details: route intraperitoneal; outline: as §3
Mus musculus [13] = test: Antitumor activity against ip implanted P388 leukemia in mouse after ip administration of 10 mg/kg for 5 days expressed as increase in mean life span; type: functional; details: 120 h, route intraperitoneal; outline: as §5
Mus musculus [14] = test: Antitumor activity against ip implanted P388 leukemia in mouse after ip administration of 40 mg/kg for 5 days expressed as increase in mean life span; type: functional; details: 120 h, route intraperitoneal; outline: as §5
Mus musculus [15] = test: Effect on ip implanted syngeneic B16 melanoma by ip administration for 9 days at 5 mg/kg was measured as increase in mean life span; details: 216 h
Mus musculus [16] = test: Inhibition of sc implanted syngeneic colon 38 carcinoma by ip administration at 20 mg/kg on 1, 3, 5, 7, 9 days measured as inhibition ratio; type: functional; details: route subcutaneous; outline: as §4
Mus musculus [17] = test: Effect on ip implanted syngeneic B16 melanoma by ip administration of 20 mg/kg for 9 days measured as increase in mean life span; details: 216 h
Mus musculus [18] = test: Antitumor activity against ip implanted L1210 leukemia in mouse after ip administration of 30 mg/kg for 5 days expressed as increase in mean life span; type: functional; details: Mus musculus, L1210, ip, 120 h, route intraperitoneal; outline: as §2
Mus musculus [19] = test: Number of survivors out of 6 ip implanted L1210 leukemia in mouse after ip administration of 40 mg/kg after 80 days; type: functional; details: route intraperitoneal; outline: as §1
Mus musculus [20] = test: Antitumor activity against ip implanted P388 leukemia in mouse after ip administration of 5 mg/kg for 5 days expressed as increase in mean life span; type: functional; details: 120 h, route intraperitoneal; outline: as §5
Mus musculus [21] = test: Effect on ip implanted syngeneic B16 melanoma by ip administration for 9 days at 10 mg/kg was measured as increase in mean life span; details: 216 h
Mus musculus [22] = test: Number of survivors out of 6 ip implanted P388 leukemia in mouse after ip administration of 5 mg/kg after 80 days; type: functional; details: route intraperitoneal; outline: as §3
Mus musculus [23] = test: Antitumor activity against ip implanted P388 leukemia in mouse after ip administration of 20 mg/kg for 5 days expressed as increase in mean life span; type: functional; details: 120 h, route intraperitoneal; outline: as §5
Mus musculus [24] = test: Antitumor activity against ip implanted P388 leukemia in mouse after ip administration of 1.25 mg/kg for 5 days expressed as increase in mean life span; type: functional; details: 120 h, route intraperitoneal; outline: as §5
Mus musculus [25] = test: Number of survivors out of 6 ip implanted L1210 leukemia in mouse after ip administration of 10 mg/kg after 80 days; type: functional; details: route intraperitoneal; outline: as §1
Mus musculus [26] = test: Inhibition of sc implanted syngeneic colon 38 carcinoma by ip administration at 30 mg/kg on 1, 3, 5, 7, 9 days measured as inhibition ratio; type: functional; details: route intraperitoneal; outline: as §4
Mus musculus [27] = test: Number of survivors out of 6 ip implanted L1210 leukemia in mouse after ip administration of 20 mg/kg after 80 days; type: functional; details: route intraperitoneal; outline: as §1
Mus musculus [28] = test: Number of survivors out of 6 ip implanted L1210 leukemia mouse, tested after 80 days at 30 mg/kg; type: functional; details: route intraperitoneal; outline: as §1
Mus musculus [29] = test: Number of survivors out of 6 ip implanted P388 leukemia in mouse after ip administration of 20 mg/kg after 80 days; type: functional; details: route intraperitoneal; outline: as §3
Mus musculus [30] = test: Inhibition of sc implanted syngeneic colon 38 carcinoma by ip administration at 40 mg/kg on 1, 3, 5, 7, 9 days measured as inhibition ratio; type: functional; details: route subcutaneous; outline: as §4
Mus musculus [31] = test: Antitumor activity against ip implanted L1210 leukemia in mouse after ip administration of 1.25 mg/kg for 5 days expressed as increase in mean life span; type: functional; details: 120 h, route intraperitoneal; outline: as §2
Mus musculus [32] = test: Antitumor activity against ip implanted L1210 leukemia in mouse after ip administration of 40 mg/kg for 5 days expressed as increase in mean life span; type: functional; details: 120 h, route intraperitoneal; outline: as §2
Mus musculus [33] = test: Antitumor activity against ip implanted L1210 leukemia in mouse after ip administration of 5 mg/kg for 5 days expressed as increase in mean life span; type: functional; details: Mus musculus, L1210, ip, 120 h, route intraperitoneal; outline: as §2
Mus musculus [34] = test: Number of survivors out of 6 ip implanted P388 leukemia in mouse after ip administration of 10 mg/kg after 80 days; type: functional; details: route intraperitoneal; outline: as §3

Cc1c2cc[n+](C3O[C@@H](CO)[C@H](O)[C@@H]3O)cc2c(C)c2c1[nH]c1ccccc12.[Br-] (some centres not stated)
Cures (Mus musculus [1]): 0 | ILS at 20 mg/kg (Mus musculus [2]): 80%

COc1cccc2c1C(=O)c1c(O)c3c(c(O)c1C2=O)C[C@@](O)(C(=O)CO)C[C@@H]3O[C@H]1C[C@H](N)[C@H](O)[C@H](C)O1 [DOXORUBICIN]
ILS at 2.5 mg/kg (Mus musculus [3]): 30% | ILS at 2.5 mg/kg (Mus musculus [4]): 65% | ILS at 2.5 mg/kg (Mus musculus [5]): > 257% | Cures (Mus musculus [6]): 5 | ILS at 2.5 mg/kg (Mus musculus [7]): 90% | T/C (Mus musculus [8]): 31% | ILS at 2.5 mg/kg (Mus musculus [9]): > 675%

COc1ccc2[nH]c3c(C)c4cc[n+](C5OC(CO)C(O)C(O)C5O)cc4c(C)c3c2c1.[Br-] (configuration not stated)
Cures (Mus musculus [10]): 0 | ILS at 10 mg/kg (Mus musculus [11]): 14%

Cc1c2cc[n+]([C@@H]3O[C@H](CO)[C@H](O)[C@@H]3O)cc2c(C)c2c1[nH]c1ccc(O)cc12.[Cl-] (stereo in doubt; 43b)
Cures (Mus musculus [10]): 3 | ILS (Mus musculus [11]; 10 mg/kg): >552%

Cc1c2cc[n+]([C@H]3O[C@H](CO)[C@@H](O)[C@@H]3O)cc2c(C)c2c1[nH]c1ccc(O)cc12.[Br-]
Cures (Mus musculus [1]): 0 | ILS at 20 mg/kg (Mus musculus [2]): 91% | Cures (Mus musculus [10]): 2 | ILS at 10 mg/kg (Mus musculus [11]): > 379%

Cc1c2cc[n+]([C@@H]3OC[C@@H](O)[C@H](O)[C@@H]3O)cc2c(C)c2c1[nH]c1ccc(O)cc12.[Cl-]
Cures (Mus musculus [12]): 4 | ILS at 10 mg/kg (Mus musculus [13]): > 369% | ILS at 40 mg/kg (Mus musculus [14]): > 526% | ILS at 5 mg/kg (Mus musculus [15]): 41% | T/C (Mus musculus [16]): 37% | ILS at 20 mg/kg (Mus musculus [17]): 87% | ILS at 30 mg/kg (Mus musculus [18]): > 786% | Cures (Mus musculus [19]): 4 | ILS at 5 mg/kg (Mus musculus [20]): > 212% | ILS at 10 mg/kg (Mus musculus [21]): 61% | Cures (Mus musculus [22]): 1 | ILS at 20 mg/kg (Mus musculus [23]): > 585% | ILS at 20 mg/kg (Mus musculus [2]): > 249% | ILS at 1.25 mg/kg (Mus musculus [24]): 87% | Cures (Mus musculus [25]): 1 | T/C (Mus musculus [26]): 18% | Cures (Mus musculus [27]): 1 | Cures (Mus musculus [28]): 5 | Cures (Mus musculus [29]): 4 | T/C (Mus musculus [30]): 5% | ILS at 1.25 mg/kg (Mus musculus [31]): 46% | ILS at 40 mg/kg (Mus musculus [32]): > 668% | ILS at 10 mg/kg (Mus musculus [11]): > 238% | ILS at 5 mg/kg (Mus musculus [33]): 68% | Cures (Mus musculus [34]): 2
